# Sampled rows, rich in hits. Any-hit rate of the full collection: about 1.9%.
# CHRM5 agonist: agonists of human muscarinic M5 receptor (CHRM5). P08912. activation, % at 3 µM. AID 624037. 360,000 compounds, 0.19% hits. CHO-K1 hM5 cells, Fluo-8 calcium fluorescence; 0% DMSO wells, 100% maximal acetylcholine response;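 active means activation above the run's mean over test compounds plus 3 SD, cut at about 23% in these data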;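 further: signal is peak over basal fluorescence ratio across the kinetic read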
# CHRM4 agonist: CHRM4 agonism in calcium assay; P08173; CHO-K1 hM4/Gqi5, Fluo-8 calcium fluorescence; vehicle 0%, full acetylcholine response 100%; activation, % at 3 µM; 360,000 compounds, 0.14% hits;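 active means activation above the run mean over all test wells plus 3 SD, cut at about 32% in these data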;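 further: peak over basal fluorescence ratio per well then scaled between controls; 0% = DMSO wells and 100% = acetylcholine at EC100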
# Target sequence (P08173 whole entry, looked up): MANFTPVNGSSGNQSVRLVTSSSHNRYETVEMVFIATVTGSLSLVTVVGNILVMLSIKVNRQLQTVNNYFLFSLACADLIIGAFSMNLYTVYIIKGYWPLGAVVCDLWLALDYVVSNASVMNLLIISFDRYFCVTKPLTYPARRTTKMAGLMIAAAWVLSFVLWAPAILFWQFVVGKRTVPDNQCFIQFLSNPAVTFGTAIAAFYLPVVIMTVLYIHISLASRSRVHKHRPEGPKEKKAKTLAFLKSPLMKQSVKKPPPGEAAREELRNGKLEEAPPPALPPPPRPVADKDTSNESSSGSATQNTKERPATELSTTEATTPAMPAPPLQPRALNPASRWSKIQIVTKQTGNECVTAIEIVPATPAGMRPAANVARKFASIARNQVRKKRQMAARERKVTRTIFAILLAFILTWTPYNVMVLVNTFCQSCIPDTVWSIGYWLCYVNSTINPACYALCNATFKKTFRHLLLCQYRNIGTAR
# M5 antag: blocks acetylcholine activation of human M5 receptor; 360,000 compounds, 0.59% hits; CHO-hM5 cells, Fluo-8 calcium fluorescence, ACh EC80; AID 624040; P08912; inhibition, % at 3 µM;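 active means inhibition above a per-plate cutoff, the mean of that plate's test compounds plus 3 SD, cut at about 27% in these data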;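 further: 0% = acetylcholine EC80 with DMSO and 100% = DMSO without agonist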
# CHRM4 antagonist: CHRM4 antagonism in calcium assay | CHO-hM4 cells, ACh EC80, Fluo-8 calcium fluorescence | 360,000 compounds, 0.73% hits | inhibition, % at 3 µM | P08173 | AID 624125;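 active means inhibition above its plate's cutoff, the mean inhibition of sample wells plus 3 SD, cut at about 27% in these data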;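 further: 0% = acetylcholine EC80 with DMSO and 100% = DMSO without agonist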
# CHRM4 PAM: positive allosteric modulators of human muscarinic M4 receptor | P08173 | CHO-K1 hM4/Gqi5, Fluo-8 calcium fluorescence, ACh EC20; 0% = ACh EC20, 100% = maximal ACh | activation, % at 3 µM | 360,000 compounds, 0.4% hits | AID 624126;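 active means activation above its plate's cutoff, the mean activation of sample wells plus 3 SD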
# CHRM5 PAM: positive allosteric modulators of human muscarinic M5 receptor; 360,000 compounds, 0.3% hits; activation, % at 3 µM; AID 624038; P08912; CHO-K1 hM5, Fluo-8 calcium, ACh EC20 PAM; 0% = ACh EC20, 100% = ACh EC100;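 active means activation above the run cutoff, the mean activation of all test compounds plus 3 SD, cut at about 18% in these data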
#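 System – CHO-K1 hM5 cells · Compound – 3 µM, single dose · Incubation – compound preincubation 140 s before EC20 acetylcholine addition · Technique – Fluo-8 calcium fluorescence · Measure – Max/basal fluorescence ratio as % of EC20–EC100 ACh window · Benchmarks – low control EC20 acetylcholine (0%), high control EC100 acetylcholine (100%) · Replication – singlicate, one well per test compound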
# * hit, by the source's call.
SMILES,CHRM5 agonist,CHRM4 agonist,M5 antag,CHRM4 antagonist,CHRM4 PAM,CHRM5 PAM
C=C1C(=O)C=C2CN(C(=O)c3ccccc3)[C@@](Cc3ccc(F)cc3)(C(=O)OC)[C@@H]12,81*,143*,93*,96*,-18,-41
Fc1ccc2c(Cl)c(-c3nnc(-c4cccs4)o3)sc2c1,-3,0,4,5,3,2
O=C1/C(=C\c2ccc(Cl)c(Cl)c2)CN(C(=O)CCN2CCOCC2)C/C1=C/c1ccc(Cl)c(Cl)c1,8,6,17,43*,-7,-1
N#Cc1ccc(NC(=O)Nc2cccc(C#N)c2)cc1,12,26,32*,8,-12,-17
COc1ccc(OC)c(S(=O)(=O)N(C)CC(=O)N2CCc3ccccc3C2)c1,3,1,0,22,-1,-1
Cc1cc(C)[n+](-c2ccc(C(C)C)cc2)c2[nH]c(=O)[nH]c(=O)c12,-7,0,-1,41*,-33,-9
Cc1ccc(C)c(N/C(N)=N/c2nc(C)cc(C)n2)c1,30*,91*,21,66*,-41,-16
CC(C)(C)c1ccc(OCCC(=O)OCC(=O)N2c3ccccc3NC(=O)C2(C)C)cc1,3,24,36*,59*,-13,-35
CCN(CC)CCOC(=O)C(Cc1ccco1)Cc1cccc2ccccc12 (stereo not drawn),-16,12,28*,17,-15,-27
COCCN1Cc2cccc(C(=O)Nc3cc(C)cc(C)c3)c2C1=O,-7,1,-1,0,-2,-1
CN1CCN(C(c2cccc(Cl)c2)c2ccccc2Cl)CC1 (stereo not drawn),-4,3,87*,64*,-16,-18
O=C(c1ccc2c(=O)n3c(nc2c1)CCCCC3)N1CCN(C(c2ccccc2)c2ccccc2)CC1,-7,1,-4,64*,-15,-13
CCC(=O)Nc1cccc(NC(=O)CSc2nnc(C3CC3)n2C)c1,4,1,-7,-13,2,36*
CCOC(=O)c1c(-c2ccc(C)o2)csc1NC(=O)CN(C)CC(=O)Nc1ccc(C)cc1,-3,6,15,31*,-21,-6
CN1CCS/C1=C/C=C1/SC(=S)N(Cc2ccccc2)C1=O,16,9,13,21,-7,-4
Cc1nn(CC(=O)NCCCc2ccccc2)c(=O)c2cc3occc3n12,-3,0,-9,-23,15,7
Cc1cc(=O)[nH]c(SCC(=O)/C=C2\N(C)c3ccccc3C2(C)C)n1,7,13,31*,33*,-22,-18
COCC(=O)NC1CCN(S(=O)(=O)c2ccc(C(=O)O)cc2)CC1,-3,0,8,-3,6,-6
COc1ccc(CNC(=O)c2sc(=O)n(Cc3ccccc3C)c2C)cc1,41*,24,-3,-22,4,-11
CC(C)[C@H](NC(=O)NC1CCN(Cc2ccccc2)CC1)C(=O)O,-4,0,4,-9,1,-5
Nc1nc(Cl)cc(N2CCC(c3cc(-c4ccc(Cl)cc4)n[nH]3)CC2)n1,14,26,39*,36*,-7,-25
O=C(OCc1ccccc1)/C(=C/c1ccc(Cl)cc1)NC(=O)c1ccccc1Cl,2,1,16,9,21,5
COc1ccc(OC)c(C(=O)c2ccc([N+](=O)[O-])cc2)c1,-9,2,0,8,-9,-4
CN(Cc1ccccc1)C1CCN(Cc2ccccc2[N+](=O)[O-])CC1,-21,1,11,48*,-17,-15
O=C(NCC1CCCO1)c1cccc2c1C(=O)c1ccc(N3CCC(Cc4ccccc4)CC3)cc1S2(=O)=O (stereo not drawn),43*,73*,34*,35*,-21,-39
COc1ccc(CNC(=O)Cn2cccc2C(=O)c2ccccc2C)cc1,-5,2,13,-5,11,5
CCOc1cc(CNCc2ccccc2)ccc1OCc1ccc(Cl)cc1,12,34*,26,28*,-15,-13
COc1ccc2nc(C)cc(NCc3ccc(F)cc3)c2c1,14,32*,32*,27*,-7,-6

# High-throughput results as filed in PubChem.
